“Also recorded” adds a separate entry of the source. Each block holds one molecule with its values, some of them ahead of it.
Experiments:
[1] = system: Shh signaling (Gli1 activation) in NIH 3T3 cells; experiment: Gli-responsive luciferase reporter assay in Shh-transfected NIH 3T3 cells; type: cell-based; settings: for Gli-responsive luciferase activation (FL/RL ratio): NIH 3T3 cells cotransfected with Shh, 10 μM, 24 h
Procedure, shortened: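 NIH 3T3 cells cotransfected with pRL-TK, 8XGliBS-firefly luciferase (or mutant reporter) and Shh plasmids. Seeded 24 h later at 1×10^6 cells/well and grown to confluence. Treated 24 h with DMSO or 10 μM test compound. Firefly and Renilla luciferase measured in lysates; FL/RL ratio normalized to DMSO-treated cells.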

[2] = system: Hhat-mediated Shh palmitoylation in COS-1 cells; experiment: Shh palmitoylation in COS-1 cells; type: cell-based
Procedure, shortened: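 COS-1 cells transfected with Shh and HA-Hhat given test compound or DMSO overnight or from the start of […] serum starvation (DMEM, 2% dialyzed FCS). Labeled 4 h at 37°C with 15–30 μCi/ml 125I-iodo-palmitate. Lysed in RIPA, ultracentrifuged, immunoprecipitated 16 h at 4°C, SDS-PAGE with western blot and phosphorimaging. Duplicates, repeated at least three times.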

Hhat = Hhat (Homo sapiens, UniProt Q5VTY9); experiment: RU-SKI 43 inhibition kinetics with purified Hhat and ShhN; type: biochemical; settings: Ki with respect to 125I-iodo-palmitoylCoA, noncompetitive inhibitor; purified Hhat, 125I-iodo-palmitoylCoA titrated, 38μM ShhN
[3] = system: Shh signaling in SuFu−/− cells; experiment: Gli luciferase reporter assay in SuFu-/- cells; type: cell-based, murine; settings: 10 μM, 24h
Procedure, shortened: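 SuFu−/− mouse embryonic fibroblasts transfected with wild-type or mutant 8XGliBS-firefly luciferase plus pRL-TK Renilla plasmids. Reseeded 24 h later, grown to confluence, then given DMSO or 10 μM test compound for 24 h. Dual luciferase measured in lysates as FL/RL ratio; mean ± SD (n=2–4), experiment run at least twice.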

Porcupine = molecular target: T1, Porcupine (Mus musculus, UniProt Q9JJJ7); experiment: Wnt3a fatty acylation by Porcupine in L Wnt-3a cells; type: cell-based; settings: Mouse L Wnt-3a cells, FLAG-Porcupine
T1 sequence (Q9JJJ7 1-461): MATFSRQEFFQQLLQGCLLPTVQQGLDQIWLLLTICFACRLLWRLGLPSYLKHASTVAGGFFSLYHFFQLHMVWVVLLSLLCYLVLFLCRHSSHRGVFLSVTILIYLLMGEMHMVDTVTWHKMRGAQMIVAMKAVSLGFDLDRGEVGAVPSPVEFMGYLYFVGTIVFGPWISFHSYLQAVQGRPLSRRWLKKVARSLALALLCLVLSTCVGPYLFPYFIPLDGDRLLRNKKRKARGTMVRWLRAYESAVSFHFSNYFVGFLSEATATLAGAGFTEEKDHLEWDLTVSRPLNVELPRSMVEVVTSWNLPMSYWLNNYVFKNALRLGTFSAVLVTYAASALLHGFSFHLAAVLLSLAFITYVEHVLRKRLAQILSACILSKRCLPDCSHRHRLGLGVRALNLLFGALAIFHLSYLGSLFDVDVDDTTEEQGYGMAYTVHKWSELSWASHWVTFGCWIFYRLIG
Procedure, shortened: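 Mouse L-Wnt3a cells transfected with 6 μg FLAG-Porcupine or empty vector. After 48 h, serum-starved 3 h in DMEM with 2% dialyzed FCS plus DMSO, 10 μM test compound or 100 nM reference Porcupine inhibitor. Labeled 6 h with 40 μCi 125I-iodo-pentadecanoate. Wnt3a and FLAG-Porcupine immunoprecipitated 16 h at 4°C, then SDS-PAGE, western blot, phosphorimaging. Duplicates, repeated three times.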

palmitoylation of Fyn = experiment: Fyn palmitoylation in COS-1 cells; type: cell-based; settings: COS-1 cells expressing Fyn
Procedure, shortened: (§1)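 COS-1 cells co-transfected with Shh and HA-Hhat plus H-Ras or Fyn. Test compound or DMSO was added the night before or at the start of serum starvation. Cells were starved 1 h in DMEM with 2% dialyzed FCS, then labeled with 15–30 μCi/ml 125I-iodo-palmitate for 4 h at 37°C. Lysates in RIPA were cleared at 100,000xg, immunoprecipitated 16 h at 4°C, run on 12.5% SDS-PAGE and phosphorimaged. Duplicates, repeated ≥3 times.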

[4] = system: Gli1 activation in Shh Light II cells; experiment: Gli luciferase reporter assay in Shh Light II cells; type: cell-based; settings: 10 μM RU-SKI 43, 24 h
Procedure, shortened: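 Shh Light II cells (stable Gli1 luciferase reporter) grown to confluence, moved to 0.5% serum medium, and exposed 24 h to DMSO or 10 μM test compound, with or without 100 nM SAG or 1 μg/mL Shh (C24II). Dual firefly/Renilla luciferase read in lysates. FL/RL ratio normalized to cells given DMSO or compound alone; experiment done at least twice.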

palmitoylation of H-Ras = experiment: H-Ras palmitoylation in COS-1 cells; type: cell-based; settings: COS-1 cells expressing H-Ras N17
Procedure, shortened: as §1

[5] = system: paracrine Shh signaling in C3H10T1/2 cells; experiment: C3H10T1/2 alkaline phosphatase reporter assay; type: cell-based
Procedure, shortened: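 C3H10T1/2 reporter cells and COS-1 cells transfected with HA-Hhat and Shh plasmids plated alone or cocultured (4:1), 24 h at 37°C. Medium then switched to DMSO or 10 μM test compound for 72 h, with re-addition at 48 h. Alkaline phosphatase measured in lysates with a fluorogenic FDP substrate kit, read over 30 min at 5-min intervals; mean ± SD, n=3.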

[6] = system: Shh and Hhat in COS-1 cells; experiment: Shh autoprocessing, Shh/Hhat levels and localization in COS-1 cells; type: cell-based; settings: 10µM, 5h
Procedure, shortened: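 COS-1 cells were transfected with Shh and HA-Hhat and reseeded on coverslips after 24 h. A day later they were fixed in 4% paraformaldehyde for 20 min and permeabilized with 0.2% Triton X-100. After blocking in 3% BSA, cells took rabbit anti-Shh (1:100) and mouse anti-HA (1:200) for 1 h, then Alexa-conjugated secondaries and Hoechst for 45 min. Confocal imaging at 63X: 5–10 images per slide, ≥2 slides per condition, three experiments. Protein levels by Western blot.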

myristoylation of c-Src = experiment: c-Src myristoylation in COS-1 cells; type: cell-based; settings: COS-1 cells expressing c-Src
Procedure, shortened: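 COS-1 cells were transfected with Shh, HA-Hhat and Src, with test compound or DMSO added the night before or at the start of starvation. After 1 h starvation in DMEM with 2% dialyzed FCS, 30 μCi/ml 125I-iodo-tridecanoate was added for 4 h at 37°C. RIPA lysates were cleared at 100,000xg, immunoprecipitated overnight at 4°C, resolved on 12.5% SDS-PAGE and quantified by phosphorimager. Duplicates, ≥3 repeats.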

[7] = Half-life in mouse plasma after IV administration; type: in vivo

Hhat, sequence (Q5VTY9 whole entry): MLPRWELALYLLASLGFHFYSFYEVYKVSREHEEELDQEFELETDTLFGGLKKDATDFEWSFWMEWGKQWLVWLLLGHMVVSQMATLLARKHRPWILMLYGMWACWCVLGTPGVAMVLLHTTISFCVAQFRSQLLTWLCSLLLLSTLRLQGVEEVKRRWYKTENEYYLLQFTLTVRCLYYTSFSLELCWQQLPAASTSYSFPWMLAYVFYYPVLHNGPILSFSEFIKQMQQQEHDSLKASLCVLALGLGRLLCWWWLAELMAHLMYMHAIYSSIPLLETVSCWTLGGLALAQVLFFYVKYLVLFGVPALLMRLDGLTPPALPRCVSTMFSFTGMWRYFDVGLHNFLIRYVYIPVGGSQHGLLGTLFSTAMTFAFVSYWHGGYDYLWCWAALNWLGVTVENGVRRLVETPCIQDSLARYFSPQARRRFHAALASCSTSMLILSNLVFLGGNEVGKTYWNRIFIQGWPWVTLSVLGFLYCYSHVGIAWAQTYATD

Molecule: Cc1c(C(=O)Nc2ccc(N3C[C@@H](C)O[C@@H](C)C3)nc2)cccc1-c1ccc(OC(F)(F)F)cc1 [LDE225, reference compound]
- Gli-responsive luciferase activation (FL/RL ratio) [1]: blocked luciferase activation

- Ki (Hhat): 6.9 µM
- half-life [7]: 17 min
Molecule: CCC(C)CNCC(=O)N1CCc2sccc2C1COc1cccc(C)c1 (stereo not shown) [RU-SKI 43, 2-((2-methylbutyl)amino)-1-(4-((m-tolyloxy)methyl)-6,7-dihydrothieno[3,2-c]pyridin-5(4H)-yl)ethanone]
- Inhibition of Shh palmitoylation in cells ([2]; COS-1 cells expressing HA-Hhat and Shh, 0, 10 or 20 μM, 5 h): Dose-dependent inhibition
- Radiolabel incorporation into ShhN in cells ([2]; COS-1 cells expressing HA-Hhat and Shh, 25 μM compound, 16 h): strongly inhibited
- Palmitoylation of Shh by endogenous Hhat ([2]; COS-1 cells transfected with Shh only, 10 µM): inhibited
- Effect of Hhat overexpression on inhibition of Shh palmitoylation ([2]; transfected COS-1 cells, increasing amounts of Hhat, 10µM): reduced the ability of RU-SKI 43 to inhibit Shh palmitoylation
- Effect of Porcupine overexpression on inhibition of Shh palmitoylation ([2]; transfected COS-1 cells, increasing amounts of Porcupine, 10µM): no effect
- Gli-responsive luciferase activation (FL/RL ratio) [1]: blocks Gli activation; also recorded: blocked luciferase activation
- Rescue of the inhibitory effect with SAG or Shh (C24II) ([1]; Shh-transfected NIH 3T3 cells, 10µM RU-SKI 43 with 100nM SAG or 1µg/mL Shh (C24II), 24h): not able to rescue
- Effect on Shh signaling in SuFu−/− cells [3]: does not affect Shh pathway activation; also recorded: no effect
- Fatty acylation of Wnt3a by Porcupine (Porcupine; 10 μM): does not inhibit Porcupine; also recorded: no effect
- Palmitoylation of Fyn (palmitoylation of Fyn): Neither palmitoylation of H-Ras and Fyn nor myristoylation of c-Src was affected
- Effect on activation of Gli1 by SAG ([4]; 100 nM SAG): does not affect exogenous Shh pathway activation; also recorded: no effect
- Effect on activation of Gli1 by recombinant Shh (C24II) ([4]; 1μg/mL Shh (C24II)): does not affect exogenous Shh pathway activation; also recorded: no effect
- Palmitoylation of H-Ras (palmitoylation of H-Ras): Neither palmitoylation of H-Ras and Fyn nor myristoylation of c-Src was affected
- Alkaline phosphatase (AP) activity ([5]; C3H10T1/2 cocultured with COS-1 expressing Shh and Hhat, 10 μM, 72h): blocks paracrine Shh signaling; also recorded: reduced to baseline
- Shh autoprocessing, steady-state levels of Shh and Hhat, subcellular localization of Shh and Hhat [6]: did not alter
- Myristoylation of c-Src (myristoylation of c-Src): Neither palmitoylation of H-Ras and Fyn nor myristoylation of c-Src was affected

Molecule: CNC1CCC(N(Cc2cccc(-c3ccncc3)c2)C(=O)c2sc3ccccc3c2Cl)CC1 (stereo not shown) [SAG, reference compound]
- Gli1 activation in untreated Shh-expressing cells ([1]; Shh-expressing NIH 3T3 cells, 100nM SAG): neither SAG (Supplementary Fig. 8) nor overexpression of Smo[17] activated Gli1 to levels higher than those achieved with Shh alone

- Fatty acylation of Wnt3a by Porcupine (Porcupine; 100 nM): blocked radiolabel incorporation
Molecule: Cc1cc(-c2ccc(CC(=O)Nc3ccc(-c4cccnc4)cc3)cc2)ccn1 [Wnt C59, reference compound]

B1: Noggin: the BMP inhibitor Noggin (protein, UniProt Q13253 28-232, looked up)
Noggin: QHYLHIRPAPSDNLPLVDLIEHPDPIFDPKEKDLNETLLRSLLGGHYDPGFMATSPPEDRPGGGGGAAGGAEDLAELDQLLRQRPSGAMPSEIKGLEFSEGLAQGKKQRLSKKLRRKLQMWLWSQTFCPVLYAWNDLGSRFWPRYVKVGSCFSKRSCSVPEGMVCKPSKSVHLTVLRWRCQRRGGQRCGWIPIQYPIISECKCSC
- Alkaline phosphatase (AP) activity ([5]; BMP inhibitor control, concentration not given): no effect
